Test results: ChEMBL document CHEMBL1122431, “Carbocyclic analogues of 5-substituted uracil nucleosides: synthesis and antiviral activity” (1983)
≈ marks a conversion by molar mass, not a printed value.

Legend:
Format in all cases: functional
Human alphaherpesvirus 2 [1] = assay: Antiviral activity against herpes simplex virus(2) strain MS expressed as virus rating
How it was run: (§1)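 Inhibition of virus-induced cytopathogenic effect (CPE) in primary rabbit kidney cell cultures challenged with HSV-1 strain 377 or HSV-2 strain MS. HSV-2 testing followed the same procedure. Activity was scored as a virus rating (VR).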

Human alphaherpesvirus 1 [2] = assay: Minimum inhibitory concentration (MIC50) in Herpes simplex virus type-1 (HSV-1) using 377 strain.
How it was run: (§2)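 Inhibition of virus-induced CPE in primary rabbit kidney cell cultures infected with HSV-1 strain 377 or HSV-2 strain MS. Potency was taken as the minimum inhibitory concentration (MIC50), in μg/mL, alongside the virus rating.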

Human alphaherpesvirus 2 [3] = assay: Minimum inhibitory concentration (MIC50) in Herpes simplex virus type-2 (HSV-2) using MS strain.; how it was run: as §2
Human alphaherpesvirus 1 [4] = assay: Antiviral activity against herpes simplex virus(1) strain 377.; how it was run: as §1
Human alphaherpesvirus 2 [5] = assay: Antiviral activity against herpes simplex virus(2) strain MS expressed as virus rating.; how it was run: as §1
Human alphaherpesvirus 1 [6] = assay: Antiviral activity against herpes simplex virus(1) strain 377, expressed as virus rating. Experiment 3; how it was run: as §1
Human alphaherpesvirus 1 [7] = assay: Minimum inhibitory concentration (MIC50) in Herpes simplex virus type-1 (HSV-1) using 377 strain. Experiment 2; how it was run: as §2
Human alphaherpesvirus 1 [8] = assay: Minimum inhibitory concentration (MIC50) in Herpes simplex virus type-1 (HSV-1) using 377 strain. Experiment 3; how it was run: as §2
Human alphaherpesvirus 1 [9] = assay: Antiviral activity against herpes simplex virus(1) strain 377, expressed as virus rating. Experiment 1; how it was run: as §1
Human alphaherpesvirus 1 [10] = assay: Minimum inhibitory concentration (MIC50) in Herpes simplex virus type-1 (HSV-1) using 377 strain. Experiment 1; how it was run: as §2
Human alphaherpesvirus 1 [11] = assay: Antiviral activity against herpes simplex virus(1) strain 377, expressed as virus rating. Experiment 2; how it was run: as §1
Human alphaherpesvirus 1 [12] = assay: Minimum inhibitory concentration (MIC50) in Herpes simplex virus type-1 (HSV-1) using 377 strain at 0.9 virus rating. Experiment 2; how it was run: as §2
Human alphaherpesvirus 1 [13] = assay: Antiviral activity against herpes simplex virus(1) strain 377, expressed as virus rating; how it was run: as §1
Human alphaherpesvirus 2 [14] = assay: Antiviral activity against herpes simplex virus(2) strain MS expressed as virus rating. Experiment 2; how it was run: as §1
Human alphaherpesvirus 2 [15] = assay: Minimum inhibitory concentration (MIC50) in Herpes simplex virus type-2 (HSV-2) using MS strain. Experiment 2; how it was run: as §2
Human alphaherpesvirus 1 [16] = assay: Antiviral activity against herpes simplex virus(1) strain 377, expressed as virus rating. Experiment 4; how it was run: as §1
Human alphaherpesvirus 2 [17] = assay: Antiviral activity against herpes simplex virus(2) strain MS expressed as virus rating. Experiment 1; how it was run: as §1
Human alphaherpesvirus 2 [18] = assay: Minimum inhibitory concentration (MIC50) in Herpes simplex virus type-2 (HSV-2) using MS strain. Experiment 1; how it was run: as §2
Human alphaherpesvirus 1 [19] = assay: Minimum inhibitory concentration (MIC50) in Herpes simplex virus type-1 (HSV-1) using 377 strain. Experiment 4; how it was run: as §2
Human alphaherpesvirus 1 [20] = assay: Minimum inhibitory concentration (MIC50) in Herpes simplex virus type-1 (HSV-1) using 377 strain. Experiment 2.; how it was run: as §2
Human alphaherpesvirus 1 [21] = assay: Minimum inhibitory concentration (MIC50) in Herpes simplex virus type-1(HSV-1) using 377 strain.; how it was run: as §2
Human alphaherpesvirus 2 [22] = assay: Minimum inhibitory concentration (MIC50) in Herpes simplex virus type-2(HSV-2) using MS strain.; how it was run: as §2

Cc1cn([C@@H]2C[C@H](CO)[C@@H](O)C2)c(=O)[nH]c1=O
Virus rating (Human alphaherpesvirus 2 [1]): 3.2
MIC50 (Human alphaherpesvirus 1 [2]): 0.8 µg/mL (≈ 3.33 µM)
MIC50 (Human alphaherpesvirus 2 [3]): 7 µg/mL (≈ 29.1 µM)
Virus rating (Human alphaherpesvirus 1 [4]): 5.4

CNc1cn(C2CC(CO)C(O)C2O)c(=O)[nH]c1=O (stereo not given)
Virus rating (Human alphaherpesvirus 1 [4]): 0

CCCCNc1cn(C2CC(O)C(CO)C2)c(=O)[nH]c1=O (stereo not given)
MIC50 (Human alphaherpesvirus 1 [2]): 290 µg/mL (≈ 975 µM)
MIC50 (Human alphaherpesvirus 2 [3]): 1000 µg/mL (≈ 3360 µM)
Virus rating (Human alphaherpesvirus 1 [4]): 2
Virus rating (Human alphaherpesvirus 2 [5]): 0.7

CNc1cn(C2CC(O)C(CO)C2)c(=O)[nH]c1=O (stereo not given)
Virus rating (Human alphaherpesvirus 1 [6]): 4.5
MIC50 (Human alphaherpesvirus 1 [7]): 15 µg/mL (≈ 58.8 µM)
MIC50 (Human alphaherpesvirus 2 [3]): 229 µg/mL (≈ 897 µM)
MIC50 (Human alphaherpesvirus 1 [8]): 25 µg/mL (≈ 97.9 µM)
Virus rating (Human alphaherpesvirus 1 [9]): 4.2
MIC50 (Human alphaherpesvirus 1 [10]): 10 µg/mL (≈ 39.2 µM)
Virus rating (Human alphaherpesvirus 1 [11]): 3.9
Virus rating (Human alphaherpesvirus 2 [5]): 1.2

CC(=O)OCC1CC(n2cc(Br)c(=O)[nH]c2=O)CC1OC(C)=O (stereo not given)
Virus rating (Human alphaherpesvirus 1 [9]): 1.3
MIC50 (Human alphaherpesvirus 1 [10]): 92 µg/mL (≈ 236 µM)
MIC50 (Human alphaherpesvirus 1 [12]): 100 µg/mL (≈ 257 µM)
Virus rating (Human alphaherpesvirus 1 [11]): 0.9

Nc1cn(C2CC(CO)CC2O)c(=O)[nH]c1=O (stereo not given)
Virus rating (Human alphaherpesvirus 1 [4]): 0

O=c1ccn(C2CC(CO)C(O)C2O)c(=O)[nH]1 (stereo not given)
Virus rating (Human alphaherpesvirus 1 [4]): 0

Nc1cn(C2CC(O)C(CO)C2)c(=O)[nH]c1=O (stereo not given)
Virus rating (Human alphaherpesvirus 1 [13]): 0.1

O=c1ccn(C2CC(O)C(CO)C2)c(=O)[nH]1 (stereo not given)
Virus rating (Human alphaherpesvirus 1 [13]): 0

O=c1[nH]c(=O)n(C2CC(CO)C(O)C2O)cc1I (stereo not given)
Virus rating (Human alphaherpesvirus 1 [4]): 0

O=c1[nH]c(=O)n([C@H]2C[C@H](O)[C@@H](CO)O2)cc1I [IDOXURIDINE]
Virus rating (Human alphaherpesvirus 2 [1]): 5
MIC50 (Human alphaherpesvirus 1 [2]): 0.3 µg/mL (≈ 0.847 µM)
MIC50 (Human alphaherpesvirus 2 [3]): 1 µg/mL (≈ 2.82 µM)
Virus rating (Human alphaherpesvirus 1 [13]): 7.4

O=c1[nH]c(=O)n(C2CC(CO)CC2O)cc1I (stereo not given)
Virus rating (Human alphaherpesvirus 1 [4]): 0

CN(C)c1cn(C2CC(O)C(CO)C2)c(=O)[nH]c1=O (stereo not given)
Virus rating (Human alphaherpesvirus 1 [4]): 0

O=c1[nH]c(=O)n(C2CC(CO)CC2O)cc1F (stereo not given)
Virus rating (Human alphaherpesvirus 1 [4]): 0

CC(=O)OCC1CC(OC(C)=O)C(n2cc(Br)c(=O)[nH]c2=O)C1 (stereo not given)
Virus rating (Human alphaherpesvirus 1 [13]): 0

O=c1ccn(C2CC(CO)CC2O)c(=O)[nH]1 (stereo not given)
Virus rating (Human alphaherpesvirus 1 [4]): 0

O=c1[nH]c(=O)n(C2CC(CO)CC2O)cc1Br (stereo not given)
Virus rating (Human alphaherpesvirus 1 [4]): 0

Cc1cn(C2CC(CO)CC2O)c(=O)[nH]c1=O (stereo not given)
Virus rating (Human alphaherpesvirus 1 [4]): 0.4

CNc1cn(C2CC(CO)CC2O)c(=O)[nH]c1=O (stereo not given)
Virus rating (Human alphaherpesvirus 1 [4]): 0

O=c1[nH]c(=O)n([C@H]2C[C@H](O)[C@@H](CO)O2)cc1F [FLOXURIDINE]
Virus rating (Human alphaherpesvirus 2 [1]): 0
Virus rating (Human alphaherpesvirus 1 [4]): 0

Nc1cn(C2CC(CO)C(O)C2O)c(=O)[nH]c1=O (stereo not given)
Virus rating (Human alphaherpesvirus 1 [4]): 0

O=c1[nH]c(=O)n(C2CC(CO)C(O)C2O)cc1Br (stereo not given)
Virus rating (Human alphaherpesvirus 1 [4]): 0

Nc1ncnc2c1ncn2[C@@H]1O[C@H](CO)[C@@H](O)[C@@H]1O [VIDARABINE]
Virus rating (Human alphaherpesvirus 2 [1]): 2.3
MIC50 (Human alphaherpesvirus 1 [2]): 9.8 µg/mL (≈ 36.7 µM)
MIC50 (Human alphaherpesvirus 2 [3]): 20.1 µg/mL (≈ 75.2 µM)
Virus rating (Human alphaherpesvirus 1 [13]): 2.7

O=c1[nH]c(=O)n([C@@H]2C[C@H](CO)[C@@H](O)C2)cc1I
Virus rating (Human alphaherpesvirus 1 [6]): 7.9
Virus rating (Human alphaherpesvirus 2 [14]): 3.4
MIC50 (Human alphaherpesvirus 1 [7]): 0.3 µg/mL (≈ 0.852 µM)
MIC50 (Human alphaherpesvirus 2 [15]): 20 µg/mL (≈ 56.8 µM)
MIC50 (Human alphaherpesvirus 1 [8]): 0.1 µg/mL (≈ 0.284 µM)
Virus rating (Human alphaherpesvirus 1 [16]): 7.4
Virus rating (Human alphaherpesvirus 1 [9]): 6.5
Virus rating (Human alphaherpesvirus 2 [17]): 2.9
MIC50 (Human alphaherpesvirus 2 [18]): 32 µg/mL (≈ 90.9 µM)
MIC50 (Human alphaherpesvirus 1 [19]): 0.4 µg/mL (≈ 1.14 µM)
MIC50 (Human alphaherpesvirus 1 [10]): 0.4 µg/mL (≈ 1.14 µM)
Virus rating (Human alphaherpesvirus 1 [11]): 7.1

Cc1cn(C2CC(CO)C(O)C2O)c(=O)[nH]c1=O (stereo not given)
Virus rating (Human alphaherpesvirus 1 [4]): 0

O=c1[nH]c(=O)n(C2CC(CO)C(O)C2O)cc1F (stereo not given)
Virus rating (Human alphaherpesvirus 1 [4]): 0

O=c1[nH]c(=O)n(C2CC(CO)C(O)C2O)cc1CO (stereo not given)
Virus rating (Human alphaherpesvirus 2 [1]): 0
Virus rating (Human alphaherpesvirus 1 [13]): 0.3

CC(=O)OCC1CC(n2cc(I)c(=O)[nH]c2=O)CC1OC(C)=O (stereo not given)
Virus rating (Human alphaherpesvirus 1 [9]): 2.4
MIC50 (Human alphaherpesvirus 1 [20]): 25 µg/mL (≈ 57.3 µM)
MIC50 (Human alphaherpesvirus 1 [10]): 10 µg/mL (≈ 22.9 µM)
Virus rating (Human alphaherpesvirus 1 [11]): 1.6

O=c1[nH]c(=O)n(C2CC(O)C(CO)C2)cc1Br (stereo not given)
Virus rating (Human alphaherpesvirus 2 [1]): 1.5
MIC50 (Human alphaherpesvirus 1 [21]): 0.3 µg/mL (≈ 0.983 µM)
MIC50 (Human alphaherpesvirus 2 [22]): 32 µg/mL (≈ 105 µM)
Virus rating (Human alphaherpesvirus 1 [4]): 6.2
